# Where two headings read alike, the source gives them in different places.
# Experiments:
# ARH-77 MM cells [1] = experiment: MTT cell viability assay; format: cell-based, human; settings: read-out: IC50 cell viability, ARH-77, 72 hours
# STAT3 [2] = biological target: T1, STAT3 (Homo sapiens, UniProt P40763); experiment: STAT3 nuclear localization, immunofluorescence staining; format: cell-based; settings: U266 cells
# PKC-d = PKC-d (Homo sapiens, UniProt Q05655); settings: read-out: IC50 kinase activity, PKC-d; 10 concentrations, 100 μM highest
# U266 MM cells [3] = experiment: MTT cell viability assay; format: cell-based, human; settings: read-out: IC50 cell viability, U266, 72 hours
# STAT3 [4] = biological target: T1, STAT3; experiment: Western blot, constitutive STAT3 phosphorylation; format: cell-based
# How it was run: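 U266 and ARH-77 cells were treated with test compound or DMSO for 24 h. Primary CD138+ patient cells were isolated by positive magnetic selection (n=3 patients). Cells were lysed in cold RIPA buffer with protease inhibitors, run on SDS-PAGE and transferred to PVDF. Blots were probed for p-STAT3 (Tyr705) and total STAT3 and developed by chemiluminescence, with GAPDH as loading control.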
# [5] = system: STAT3 downstream target genes; experiment: RT-PCR of STAT3 downstream target genes; format: cell-based, human; settings: U266 and ARH-77, 24-h
# MM1.S MM cells = experiment: MTT viability of MM1.S cells; format: cell-based, human
# FGFR2 = FGFR2 (Homo sapiens, UniProt P21802); settings: read-out: IC50 kinase activity, FGFR2; 10 concentrations, 100 μM highest
# BRK = BRK (Homo sapiens, UniProt Q13882); settings: read-out: IC50 kinase activity, BRK; 10 concentrations, 100 μM highest
# IKKb = IKKb (Homo sapiens, UniProt O14920); settings: read-out: IC50 kinase activity, IKKb; 10 concentrations, 100 μM highest
# [6] = system: normal human peripheral blood lymphocytes
# [7] = 5 mg/kg daily intraperitoneal, vs vehicle-treated mice
# PAK1 = PAK1 (Homo sapiens, UniProt Q13153); settings: read-out: IC50 kinase activity, PAK1; 10 concentrations, 100 μM highest
# STAT1 = STAT1 (Homo sapiens, UniProt P42224); experiment: Western blot, cytokine-induced STAT1 phosphorylation; format: cell-based; settings: MM.1S, IFN-α stimulated, 2 hours pre-treatment
# How it was run: (§1)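 MM.1S cells were serum-starved for 24 h, then pre-treated for 2 h with test compound (2.5–10 μM), a reference STAT3 inhibitor (2.5–20 μM) or DMSO. IFN-α (25ng/ml) was added for 30 min in the presence or absence of test compound. Western blots of RIPA lysates were probed for p-STAT1 (Tyr701) or p-STAT2 (Tyr690).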
# FAK = FAK (Homo sapiens, UniProt Q05397); settings: read-out: IC50 kinase activity, FAK; 10 concentrations, 100 μM highest
# PKC-a = PKC-a (Homo sapiens, UniProt P17252); settings: read-out: IC50 kinase activity, PKC-a; 10 concentrations, 100 μM highest
# Lyn = Lyn (Homo sapiens, UniProt P07948); settings: read-out: IC50 kinase activity, Lyn; 10 concentrations, 100 μM highest
# Fyn = Fyn (Homo sapiens, UniProt P06241); settings: read-out: IC50 kinase activity, Fyn; 10 concentrations, 100 μM highest
# PAK2 = PAK2 (Homo sapiens, UniProt Q13177); settings: read-out: IC50 kinase activity, PAK2; 10 concentrations, 100 μM highest
# RPMI-8226 = experiment: Western blot, cleaved caspase-3 and PARP; format: cell-based, human; settings: IL-6 independent RPMI-8226, P-STAT3 too low to be detected
# How it was run: (§2)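 MM cells were treated with test compound (2.5, 5 or 10μM) or DMSO for 24 h, then lysed in cold RIPA buffer with protease inhibitors. Lysates were run on SDS-PAGE, transferred to PVDF and probed with antibodies to p-ERK1/2 (Thr202/Tyr204), p-Src (Tyr416), p-mTOR (Ser2448), or cleaved caspase-3 and cleaved PARP. Detection was by enhanced chemiluminescence, with GAPDH as loading control.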
# STAT3 [8] = biological target: T1, STAT3; experiment: Western blot, IL-6 and IFN-α induced STAT3 phosphorylation; format: cell-based; settings: MM.1S, 2 hours pre-treatment, 30 minutes stimulation
# mTOR = experiment: Western blot, mTOR phosphorylation; format: cell-based, human; settings: U266 and ARH-77 MM cells
# How it was run: as §2
# Fgr = Fgr (Homo sapiens, UniProt P09769); settings: read-out: IC50 kinase activity, Fgr; 10 concentrations, 100 μM highest
# ERK(1/2) = experiment: Western blot, ERK; format: cell-based, human
# How it was run: as §2
# U266 cells = experiment: Synergy of LLL12 and lenalidomide, combinational index; format: cell-based, human; settings: LLL12 combined with lenalidomide, U266, all combinations; CI < 1 = synergism
# AKT2 = AKT2 (Homo sapiens, UniProt P31751); settings: read-out: IC50 kinase activity, AKT2; 10 concentrations, 100 μM highest
# ARH-77 MM tumor cells = experiment: Mouse xenograft model; format: in vivo, NOD/SCID mice; settings: 5 mg/kg daily intraperitoneal, vs DMSO
# STAT4 = STAT4 (Homo sapiens, UniProt Q14765); experiment: Western blot, IL-4 induced STAT4 phosphorylation; format: cell-based; settings: IM-9 human MM cells
# How it was run: (§3)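 IM-9 cells were serum-starved for 24 h, then left untreated or pre-treated for 2 h with test compound (2.5–10 μM), a reference STAT3 inhibitor (2.5–20 μM) or DMSO. IL-4 (25ng/ml) was added, and cells were harvested 30 min later. Blots of RIPA lysates were probed for p-STAT4 (Tyr693) or p-STAT6 (Tyr641).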
# STAT6 = STAT6 (Homo sapiens, UniProt P42226); experiment: Western blot, IL-4 induced STAT6 phosphorylation; format: cell-based; settings: IM-9 human MM cells
# How it was run: as §3
# CDK1/CyclinB = CDK1/CyclinB (Homo sapiens, UniProt P06493); settings: read-out: IC50 kinase activity, CDK1/CyclinB; 10 concentrations, 100 μM highest
# U266 MM cells [9] = experiment: Annexin-V/PI flow cytometry apoptosis; format: cell-based, human; settings: 24 hours
# How it was run: (§4)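 Cells were treated with test compound or DMSO for 24 h, harvested, washed in cold PBS and resuspended in 1× binding buffer at 1 × 10^6 cells/ml. Annexin V-FITC and PI were added for 15 min at RT in the dark. Analysis was by flow cytometry within 1 h. Results come from at least 3 independent experiments, compared with DMSO by Mann-Whitney test.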
# [10] = system: normal human marrow [CD138(−)] cells; settings: 10μM, 24h, MTS
# Src = experiment: Western blot, Src phosphorylation; format: cell-based, human; settings: U266 and ARH-77 MM cells
# How it was run: as §2
# CSK = CSK (Homo sapiens, UniProt P41240); settings: read-out: IC50 kinase activity, CSK; 10 concentrations, 100 μM highest
# LcK = LcK (Homo sapiens, UniProt P06239); settings: read-out: IC50 kinase activity, LcK; 10 concentrations, 100 μM highest
# STAT3 [11] = biological target: T1, STAT3; experiment: STAT3 DNA binding activity in nuclear extracts; format: cell-based; settings: 24 hours, U266 and ARH-77 MM cells
# JNK1 = JNK1 (Homo sapiens, UniProt P45983); settings: read-out: IC50 kinase activity, JNK1; 10 concentrations, 100 μM highest
# BMX = BMX (Homo sapiens, UniProt P51813); settings: read-out: IC50 kinase activity, BMX; 10 concentrations, 100 μM highest
# STAT2 = STAT2 (Homo sapiens, UniProt P52630); experiment: Western blot, cytokine-induced STAT2 phosphorylation; format: cell-based; settings: MM.1S, IFN-α stimulated, 2 hours pre-treatment
# How it was run: as §1
# [12] = system: twenty one purified human protein kinases
# ZAP-70 = ZAP-70 (Homo sapiens, UniProt P43403); settings: read-out: IC50 kinase activity, ZAP-70; 10 concentrations, 100 μM highest
# JAK3 = JAK3 (Homo sapiens, UniProt P52333); settings: read-out: IC50 kinase activity, JAK3; 10 concentrations, 100 μM highest
# JNK2 = JNK2 (Homo sapiens, UniProt P45984); settings: read-out: IC50 kinase activity, JNK2; 10 concentrations, 100 μM highest
# PDGFR-a = PDGFR-a (Homo sapiens, UniProt P16234); settings: read-out: IC50 kinase activity, PDGFR-a; 10 concentrations, 100 μM highest
# ARH-77 MM cells [13] = experiment: Annexin-V/PI flow cytometry apoptosis; format: cell-based, human; settings: 24 hours
# How it was run: as §4
# T1 sequence (P40763 whole entry): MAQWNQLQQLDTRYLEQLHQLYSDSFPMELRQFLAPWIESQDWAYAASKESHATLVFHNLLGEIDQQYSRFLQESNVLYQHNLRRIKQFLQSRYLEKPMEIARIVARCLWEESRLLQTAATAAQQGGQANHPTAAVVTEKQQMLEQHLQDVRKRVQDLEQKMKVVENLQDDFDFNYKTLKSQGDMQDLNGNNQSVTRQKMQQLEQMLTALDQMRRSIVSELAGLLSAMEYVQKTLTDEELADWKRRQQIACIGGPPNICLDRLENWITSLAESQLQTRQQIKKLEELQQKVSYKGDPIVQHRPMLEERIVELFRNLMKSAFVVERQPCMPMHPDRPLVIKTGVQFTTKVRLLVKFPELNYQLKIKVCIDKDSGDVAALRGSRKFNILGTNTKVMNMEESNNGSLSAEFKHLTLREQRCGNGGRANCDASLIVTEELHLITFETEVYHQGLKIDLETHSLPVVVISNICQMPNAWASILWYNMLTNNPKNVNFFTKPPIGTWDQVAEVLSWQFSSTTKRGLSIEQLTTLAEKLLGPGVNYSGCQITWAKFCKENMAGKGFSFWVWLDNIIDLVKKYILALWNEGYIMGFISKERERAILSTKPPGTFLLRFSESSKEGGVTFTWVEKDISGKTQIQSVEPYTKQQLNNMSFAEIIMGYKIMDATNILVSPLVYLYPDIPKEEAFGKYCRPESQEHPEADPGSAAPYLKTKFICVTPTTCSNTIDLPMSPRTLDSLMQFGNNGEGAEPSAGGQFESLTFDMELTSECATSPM
# Chain of FAK (Q05397 whole entry): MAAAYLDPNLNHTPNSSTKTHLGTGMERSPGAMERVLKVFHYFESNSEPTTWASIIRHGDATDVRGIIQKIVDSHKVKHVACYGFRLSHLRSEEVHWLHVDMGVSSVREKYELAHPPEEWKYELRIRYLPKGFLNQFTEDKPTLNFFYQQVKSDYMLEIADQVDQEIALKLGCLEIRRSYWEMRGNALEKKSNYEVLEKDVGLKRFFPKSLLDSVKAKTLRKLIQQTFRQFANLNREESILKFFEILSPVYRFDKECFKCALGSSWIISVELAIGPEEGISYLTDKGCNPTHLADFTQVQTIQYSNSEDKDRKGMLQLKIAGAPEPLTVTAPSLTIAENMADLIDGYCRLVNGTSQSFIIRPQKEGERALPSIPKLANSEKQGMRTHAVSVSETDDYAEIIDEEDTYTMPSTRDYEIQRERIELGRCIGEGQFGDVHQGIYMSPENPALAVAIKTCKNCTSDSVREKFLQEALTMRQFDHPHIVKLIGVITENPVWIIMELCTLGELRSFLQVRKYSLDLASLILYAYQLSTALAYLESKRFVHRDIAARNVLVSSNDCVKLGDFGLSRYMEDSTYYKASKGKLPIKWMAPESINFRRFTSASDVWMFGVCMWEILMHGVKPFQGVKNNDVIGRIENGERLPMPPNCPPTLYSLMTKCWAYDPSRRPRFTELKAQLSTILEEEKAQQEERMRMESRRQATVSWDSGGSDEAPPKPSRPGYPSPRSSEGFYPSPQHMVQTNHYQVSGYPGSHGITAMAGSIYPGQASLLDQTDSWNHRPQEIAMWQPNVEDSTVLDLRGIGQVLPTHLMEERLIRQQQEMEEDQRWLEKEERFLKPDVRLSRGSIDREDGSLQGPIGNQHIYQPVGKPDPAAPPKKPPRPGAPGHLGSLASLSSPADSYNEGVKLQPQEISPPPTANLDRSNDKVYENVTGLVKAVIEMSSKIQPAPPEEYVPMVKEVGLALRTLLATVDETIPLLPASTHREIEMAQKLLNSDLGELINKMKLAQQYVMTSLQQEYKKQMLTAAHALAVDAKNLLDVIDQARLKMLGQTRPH
# Chain of STAT2 (P52630 whole entry): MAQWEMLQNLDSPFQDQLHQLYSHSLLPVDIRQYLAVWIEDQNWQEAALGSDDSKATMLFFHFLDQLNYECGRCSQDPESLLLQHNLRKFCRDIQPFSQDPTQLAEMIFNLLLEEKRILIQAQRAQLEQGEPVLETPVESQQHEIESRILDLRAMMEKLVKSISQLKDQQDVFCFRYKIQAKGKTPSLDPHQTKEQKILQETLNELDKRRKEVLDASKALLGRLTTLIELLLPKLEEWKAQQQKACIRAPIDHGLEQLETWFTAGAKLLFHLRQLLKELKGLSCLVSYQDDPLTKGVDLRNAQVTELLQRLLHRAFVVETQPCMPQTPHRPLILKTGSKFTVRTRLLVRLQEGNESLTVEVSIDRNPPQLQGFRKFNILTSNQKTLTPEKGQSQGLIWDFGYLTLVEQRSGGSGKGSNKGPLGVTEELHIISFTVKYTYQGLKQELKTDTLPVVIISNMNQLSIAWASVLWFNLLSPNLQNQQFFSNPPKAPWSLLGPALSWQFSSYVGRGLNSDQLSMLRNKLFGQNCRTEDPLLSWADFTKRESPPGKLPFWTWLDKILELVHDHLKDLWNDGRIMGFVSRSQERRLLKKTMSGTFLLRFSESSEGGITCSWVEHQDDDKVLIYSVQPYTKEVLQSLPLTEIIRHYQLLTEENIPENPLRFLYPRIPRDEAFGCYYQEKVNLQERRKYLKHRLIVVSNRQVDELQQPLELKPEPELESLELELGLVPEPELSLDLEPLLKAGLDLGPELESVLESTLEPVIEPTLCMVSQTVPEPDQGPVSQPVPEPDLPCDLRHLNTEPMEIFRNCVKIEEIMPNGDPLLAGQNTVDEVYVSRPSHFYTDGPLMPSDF
# Chain of Lyn (P07948 whole entry): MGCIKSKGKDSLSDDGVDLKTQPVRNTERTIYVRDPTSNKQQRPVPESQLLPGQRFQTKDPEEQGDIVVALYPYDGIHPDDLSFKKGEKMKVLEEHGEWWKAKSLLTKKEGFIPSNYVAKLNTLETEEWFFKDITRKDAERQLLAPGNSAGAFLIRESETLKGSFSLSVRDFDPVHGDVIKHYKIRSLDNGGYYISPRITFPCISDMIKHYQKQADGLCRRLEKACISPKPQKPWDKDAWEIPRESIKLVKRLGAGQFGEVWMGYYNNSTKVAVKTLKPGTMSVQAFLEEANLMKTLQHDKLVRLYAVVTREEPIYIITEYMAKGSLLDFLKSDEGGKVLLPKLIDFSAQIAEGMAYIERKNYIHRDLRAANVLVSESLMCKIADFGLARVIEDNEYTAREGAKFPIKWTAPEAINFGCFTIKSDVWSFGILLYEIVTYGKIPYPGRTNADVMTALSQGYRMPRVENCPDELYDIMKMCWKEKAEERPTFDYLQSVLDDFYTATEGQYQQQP
# Chain of PAK1 (Q13153 whole entry): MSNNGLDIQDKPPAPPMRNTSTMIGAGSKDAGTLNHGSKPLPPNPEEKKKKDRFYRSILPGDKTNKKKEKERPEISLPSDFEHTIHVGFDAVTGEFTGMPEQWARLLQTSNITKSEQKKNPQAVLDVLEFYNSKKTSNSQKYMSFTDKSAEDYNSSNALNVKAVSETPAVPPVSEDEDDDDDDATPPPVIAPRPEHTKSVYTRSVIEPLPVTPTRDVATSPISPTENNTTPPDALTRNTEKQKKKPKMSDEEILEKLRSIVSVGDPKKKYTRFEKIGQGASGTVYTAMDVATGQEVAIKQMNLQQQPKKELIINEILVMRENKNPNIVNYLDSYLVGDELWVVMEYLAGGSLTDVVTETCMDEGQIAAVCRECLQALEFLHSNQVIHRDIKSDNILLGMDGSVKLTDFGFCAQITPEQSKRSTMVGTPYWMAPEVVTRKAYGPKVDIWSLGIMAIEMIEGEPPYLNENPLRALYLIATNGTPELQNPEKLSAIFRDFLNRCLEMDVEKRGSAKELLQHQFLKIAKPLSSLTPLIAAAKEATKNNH
# Chain of JAK3 (P52333 whole entry): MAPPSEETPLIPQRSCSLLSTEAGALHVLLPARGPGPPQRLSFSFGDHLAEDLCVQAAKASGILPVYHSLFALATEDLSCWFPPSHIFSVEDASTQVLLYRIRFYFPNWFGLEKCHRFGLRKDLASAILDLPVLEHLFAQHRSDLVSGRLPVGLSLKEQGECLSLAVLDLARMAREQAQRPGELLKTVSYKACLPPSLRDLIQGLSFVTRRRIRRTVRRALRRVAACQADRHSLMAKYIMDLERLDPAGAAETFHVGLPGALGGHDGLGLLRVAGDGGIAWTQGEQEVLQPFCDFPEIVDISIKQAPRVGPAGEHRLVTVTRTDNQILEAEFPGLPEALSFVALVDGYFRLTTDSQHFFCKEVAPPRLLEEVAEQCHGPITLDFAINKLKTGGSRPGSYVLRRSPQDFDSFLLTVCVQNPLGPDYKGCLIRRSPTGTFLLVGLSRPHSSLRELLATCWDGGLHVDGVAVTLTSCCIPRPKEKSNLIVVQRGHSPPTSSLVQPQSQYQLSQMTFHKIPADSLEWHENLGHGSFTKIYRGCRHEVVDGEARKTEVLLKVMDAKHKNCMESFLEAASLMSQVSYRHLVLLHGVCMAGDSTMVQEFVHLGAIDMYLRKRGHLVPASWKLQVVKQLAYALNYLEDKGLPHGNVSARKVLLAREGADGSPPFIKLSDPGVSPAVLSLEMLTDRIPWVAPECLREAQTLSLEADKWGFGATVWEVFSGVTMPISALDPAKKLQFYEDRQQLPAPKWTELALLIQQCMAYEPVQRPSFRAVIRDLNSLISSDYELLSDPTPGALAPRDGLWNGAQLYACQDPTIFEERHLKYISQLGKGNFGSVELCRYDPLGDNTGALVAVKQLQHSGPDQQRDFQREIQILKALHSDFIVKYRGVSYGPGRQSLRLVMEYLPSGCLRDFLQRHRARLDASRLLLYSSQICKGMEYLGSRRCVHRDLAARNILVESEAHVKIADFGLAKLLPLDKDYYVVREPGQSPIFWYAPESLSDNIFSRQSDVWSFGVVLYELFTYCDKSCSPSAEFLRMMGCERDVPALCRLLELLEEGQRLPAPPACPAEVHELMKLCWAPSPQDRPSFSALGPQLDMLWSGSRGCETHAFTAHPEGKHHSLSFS
compound,measurement,setting,value
NS(=O)(=O)c1cccc2c1C(=O)c1cccc(O)c1C2=O [LLL12],IC50,ARH-77 MM cells [1],1.96 µM
same,STAT3 nuclear localization,STAT3 [2],most STAT3 was retained in cytoplasm and absent in nuclei
same,IC50,PKC-d,> 100 µM
same,IC50,U266 MM cells [3],0.49 µM
same,STAT3 phosphorylation at Tyr 705,"STAT3 [4]; U266 and ARH-77, 2.5μM or 5μM, 24 hours",inhibited STAT3 phosphorylation
same,STAT3 phosphorylation,STAT3 [4]; primary human MM cells from three patients,inhibited STAT3 phosphorylation
same,"transcription of cyclin D1, survivin, Bcl-2, Bcl-XL, DNMT1",[5],inhibition of the transcription of all five
same,IL-6 increased cell proliferation/viability,"MM1.S MM cells; IL-6 for 48 hours, MTT",blocked
same,IC50,FGFR2,> 100 µM
same,IC50,BRK,> 100 µM
same,IC50,IKKb,> 100 µM
same,effect on normal cells,[6],little effects
same,bodyweights of treated mice,[7],not reduced
same,IC50,PAK1,> 100 µM
same,STAT1 phosphorylation,STAT1,but not STAT1 or STAT2
same,IC50,FAK,> 100 µM
same,IC50,PKC-a,> 100 µM
same,IC50,Lyn,> 100 µM
same,IC50,Fyn,> 100 µM
same,IC50,PAK2,> 100 µM
same,cleaved caspase-3 and cleaved PARP,RPMI-8226,did not induce
same,IL-6 and IFN-α induced STAT3 phosphorylation,STAT3 [8],prevented phosphorylation of STAT3
same,phosphorylation of mTOR,mTOR,not reduced significantly
same,IC50,Fgr,57.2 µM
same,phosphorylation of ERK(1/2),"ERK(1/2); ARH-77 MM cells, 5μM",slightly reduced
same,phosphorylation of ERK(1/2),ERK(1/2); U266 MM cells,even increased
same,Combinational Index (CI),U266 cells,less than 1
same,IC50,AKT2,91.8 µM
same,STAT3 phosphorylation in tumors,ARH-77 MM tumor cells; Western blot,inhibited STAT3 phosphorylation
same,tumor volume,ARH-77 MM tumor cells; p < 0.05,significantly suppressed
same,tumor weight,ARH-77 MM tumor cells; p < 0.05,significantly suppressed
same,STAT4 phosphorylation by IL-4,STAT4,did not prevent phosphorylation
same,STAT6 phosphorylation by IL-4,STAT6,did not prevent phosphorylation
same,IC50,CDK1/CyclinB,> 100 µM
same,Apoptosis (Annexin V/PI),"U266 MM cells [9]; U266, 2.5μM",38.2%
same,Apoptosis (Annexin V/PI),"U266 MM cells [9]; U266, 5μM",53.3%
same,effect on normal cells,[10],little effects
same,phosphorylation of Src,Src,not reduced significantly
same,IC50,CSK,73.9 µM
same,IC50,LcK,> 100 µM
same,reduction of STAT3 DNA binding activity,STAT3 [11]; 2.5μM,30–33%
same,reduction of STAT3 DNA binding activity,STAT3 [11]; 5μM,58–69%
same,IC50,JNK1,> 100 µM
same,IC50,BMX,> 100 µM
same,STAT2 phosphorylation,STAT2,but not STAT1 or STAT2
same,IC50,"[12]; read-out: IC50, kinases which contain an SH2 domain, BMX, BRK, CSK, Fgr, Fyn, JAK3, LcK, Lyn, ZAP-70, 57.19 μM to > 100 μM",≥ 57.2 µM
same,IC50,"[12]; read-out: IC50, other protein kinases, AKT2, CDK1/cyclin B, FAK, FGFR2, IKKβ, JNK1, JNK2, PAK1, PAK2, PDGFR-α, PKC-α, PKC-δ, 91.76 μM to > 100 μM",≥ 91.8 µM
same,IC50,ZAP-70,> 100 µM
same,IC50,JAK3,89.7 µM
same,IC50,JNK2,> 100 µM
same,IC50,PDGFR-a,> 100 µM
same,Apoptosis (Annexin V/PI),"ARH-77 MM cells [13]; ARH-77, 2.5μM",70.8%
same,Apoptosis (Annexin V/PI),"ARH-77 MM cells [13]; ARH-77, 5μM",73.5%
"O=[N+]([O-])c1ccc2c(c1)S(=O)(=O)C=C2 [Stattic, reference compound]",IL-6 and IFN-α induced STAT3 phosphorylation,STAT3 [8],much less potent than LLL12
"Nc1cccc2c1CN(C1CCC(=O)NC1=O)C2=O (stereo not shown) [lenalidomide, Lenalidomide, reference compound]",cell viability,MM1.S MM cells; lenalidomide alone,dose-dependent reduction of cell viability
